# According to ChEMBL document CHEMBL1926616, “Design, synthesis and biological evaluation of novel glycosylated diphyllin derivatives as topoisomerase II inhibitors” (Eur J Med Chem, 2012):
# Active and inactive are the calls of the source. The rule behind the calls is not given here.
# Experiments:
# KB [1] = test: Cytotoxicity against human KB cells after 72 hrs by sulforhodamine B and MTT assay; format: functional, cell-based
# How it was run: (§1)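 Log-phase cells were plated overnight and exposed for 72 h to a 5-concentration gradient, in triplicate wells. SRB arm: 10% cold TCA fixation for 1 h at 4 °C, 4 mg/ml SRB in 1% acetic acid for 15 min, dye dissolved in 10 mM Tris-HCl, read at 520 nm. MTT arm: 5 mg/mL MTT for 4 h at 37 °C, SDS-isobutanol-HCl solubilisation for 12–20 h, read at 570 nm. IC50 by Logit method from at least 3 independent tests.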
# MCF7 = test: Cytotoxicity against human MCF7 cells after 72 hrs by sulforhodamine B and MTT assay; format: functional, cell-based; conditions: MCF7, 72 h; how it was run: as §1
# HCT-116 [2] = test: Cytotoxicity against human HCT116 cells after 72 hrs by sulforhodamine B and MTT assay; format: functional, cell-based; conditions: HCT-116, 72 h; how it was run: as §1
# [3] = molecular target: DNA topoisomerase 2-alpha (Homo sapiens) (UniProt P11388); test: Inhibition of human topoisomerase 2-mediated decatenation of kinetoplast DNA at 100 uM after 15 mins by agarose gel electrophoresis
# DNA topoisomerase 2-alpha (Homo sapiens), sequence (P11388 whole entry): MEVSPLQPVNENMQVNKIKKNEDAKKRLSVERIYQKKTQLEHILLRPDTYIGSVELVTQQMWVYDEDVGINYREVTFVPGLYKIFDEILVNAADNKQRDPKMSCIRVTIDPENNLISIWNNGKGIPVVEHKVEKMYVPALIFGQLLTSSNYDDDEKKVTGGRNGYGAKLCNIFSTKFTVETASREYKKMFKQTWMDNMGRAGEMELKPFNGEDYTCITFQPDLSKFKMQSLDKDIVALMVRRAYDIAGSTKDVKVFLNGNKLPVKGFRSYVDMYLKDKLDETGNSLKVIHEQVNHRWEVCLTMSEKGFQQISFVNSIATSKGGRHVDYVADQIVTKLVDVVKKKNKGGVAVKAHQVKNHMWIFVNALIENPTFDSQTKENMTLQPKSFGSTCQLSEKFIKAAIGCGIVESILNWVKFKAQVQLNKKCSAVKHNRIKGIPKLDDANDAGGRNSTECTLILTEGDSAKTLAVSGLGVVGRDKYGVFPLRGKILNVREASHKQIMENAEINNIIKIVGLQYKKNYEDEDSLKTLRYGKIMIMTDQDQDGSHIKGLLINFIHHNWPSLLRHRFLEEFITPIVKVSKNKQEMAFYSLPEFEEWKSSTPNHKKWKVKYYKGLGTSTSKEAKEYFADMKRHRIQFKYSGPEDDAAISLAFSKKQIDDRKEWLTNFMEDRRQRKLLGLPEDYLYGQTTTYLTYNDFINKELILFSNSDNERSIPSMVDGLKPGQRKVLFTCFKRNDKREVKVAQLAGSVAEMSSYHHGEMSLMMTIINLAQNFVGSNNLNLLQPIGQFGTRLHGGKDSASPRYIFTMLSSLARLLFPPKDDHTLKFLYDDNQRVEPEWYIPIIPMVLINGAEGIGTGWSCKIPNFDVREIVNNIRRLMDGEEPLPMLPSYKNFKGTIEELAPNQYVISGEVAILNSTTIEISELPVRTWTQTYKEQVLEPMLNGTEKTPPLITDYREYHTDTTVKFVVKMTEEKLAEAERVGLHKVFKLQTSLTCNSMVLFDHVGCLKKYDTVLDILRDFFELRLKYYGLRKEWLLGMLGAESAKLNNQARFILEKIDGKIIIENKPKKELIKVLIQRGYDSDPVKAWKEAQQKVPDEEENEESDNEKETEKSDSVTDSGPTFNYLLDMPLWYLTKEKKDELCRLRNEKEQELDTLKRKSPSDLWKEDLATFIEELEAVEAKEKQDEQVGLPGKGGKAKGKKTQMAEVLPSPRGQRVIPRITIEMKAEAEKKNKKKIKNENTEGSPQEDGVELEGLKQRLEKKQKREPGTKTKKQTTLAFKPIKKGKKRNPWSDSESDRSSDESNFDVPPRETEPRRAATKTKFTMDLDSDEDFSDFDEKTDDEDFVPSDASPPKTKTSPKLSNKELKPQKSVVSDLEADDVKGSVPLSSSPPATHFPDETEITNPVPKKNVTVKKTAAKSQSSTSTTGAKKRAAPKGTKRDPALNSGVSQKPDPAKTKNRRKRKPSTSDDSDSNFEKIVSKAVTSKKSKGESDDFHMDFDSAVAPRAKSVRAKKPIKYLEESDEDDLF
# How it was run: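 ATP-dependent kDNA decatenation by 1 unit Topo II in 50 mM Tris-HCl pH 7.7, 50 mM KCl, 5 mM MgCl2, 1 mM ATP, 0.5 mM DTT, 0.5 mM EDTA and BSA, run for 15 min at 37 °C. Stopped with 10% SDS, then run on 1% agarose in TAE at 4 V/cm for 1 h and stained with ethidium bromide.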
# HL-60 [4] = test: Cell cycle arrest in human HL60 cells assessed as accumulation at G2/M phase after 24 hrs using propidium iodide stain by FACS-flow cytometry; format: functional, cell-based
# HL-60 [5] = test: Cell cycle arrest in human HL60 cells assessed as accumulation at G2/M phase at 1 to 10 uM using propidium iodide stain by FACS-flow cytometry; format: functional, cell-based; conditions: TDE = time-dependent effect
# HCT-116 [6] = test: Cell cycle arrest in human HCT116 cells assessed as accumulation at G0/G1 phase after 24 hrs using propidium iodide stain by FACS-flow cytometry; format: functional, cell-based
# HL-60 [7] = test: Cell cycle arrest in human HL60 cells assessed as accumulation at G2/M phase at 1 uM after 24 hrs using propidium iodide stain by FACS-flow cytometry (reference value: 22.6%); format: functional
# HL-60 [8] = test: Cell cycle arrest in human HL60 cells assessed as accumulation at G0/G1 phase after 24 hrs using propidium iodide stain by FACS-flow cytometry; format: functional, cell-based
# HCT-116 [9] = test: Cell cycle arrest in human HCT116 cells assessed as accumulation at G2/M phase after 24 hrs using propidium iodide stain by FACS-flow cytometry; format: functional, cell-based
# KB [10] = test: Resistance index, ratio of IC50 for vincristine-selected multi drug-resistant human KB cells to IC50 for human KB cells; format: functional
# How it was run: (§2)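 Resistance factor is the IC50 in the resistant line divided by the IC50 in the parental line. Both IC50s come from 72 h SRB/MTT growth-inhibition assays, derived by the Logit method from at least 3 independent tests.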
# HL-60 [11] = test: Cell cycle arrest in human HL60 cells assessed as accumulation at G0/G1 phase at 1 to 10 uM using propidium iodide stain by FACS-flow cytometry; format: functional, cell-based; conditions: TDE = time-dependent effect
# KB [12] = test: Cytotoxicity against vincristine-selected multi drug-resistant human KB cells after 72 hrs by sulforhodamine B and MTT assay; format: functional, cell-based
# How it was run: (§3)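 Log-phase cells were seeded, preincubated (overnight for SRB, 24 h for MTT), then given a five-concentration gradient in triplicate wells for 72 h. For MTT, reagent was added for 4 h at 37 °C, solubilized in SDS-isobutanol-HCl for 12-20 h, and read at 570 nm. IC50 was derived by the Logit method from at least 3 independent tests.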
# HCT-116 [13] = test: Cell cycle arrest in human HCT116 cells assessed as accumulation at G0/G1 phase at 1 to 10 uM using propidium iodide stain by FACS-flow cytometry; format: functional, cell-based; conditions: TDE = time-dependent effect
# K562 [14] = test: Cytotoxicity against adriamycin-selected multi drug-resistant human K562 cells after 72 hrs by sulforhodamine B and MTT assay; format: functional, cell-based; conditions: K562, 72 h; how it was run: as §3
# HCT-116 [15] = test: Cell cycle arrest in human HCT116 cells assessed as accumulation at G2/M phase at 1 to 10 uM using propidium iodide stain by FACS-flow cytometry; format: functional, cell-based; conditions: TDE = time-dependent effect
# HL-60 [16] = test: Cell cycle arrest in human HL60 cells assessed as accumulation at G2/M phase at 10 uM after 24 hrs using propidium iodide stain by FACS-flow cytometry (reference value: 22.6%); format: functional
# HL-60 [17] = test: Induction of apoptosis in human HL60 cells assessed as DNA fragmentation at 10 uM after 36 hrs by gel electrophoresis; format: functional, cell-based
# How it was run: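 HL-60 cells were seeded and exposed to compound for 36 h. Harvested cells were lysed with an equal volume of 1.2% SDS, and the fragmented DNA was extracted and resolved by gel electrophoresis.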
# HCT-116 [18] = test: Cell cycle arrest in human HCT116 cells assessed as accumulation at G2/M phase at 1 to 10 uM after 24 hrs using propidium iodide stain by FACS-flow cytometry; format: functional, cell-based
# HL-60 [19] = test: Cell cycle arrest in human HL60 cells assessed as accumulation at S phase at 1 uM after 24 hrs using propidium iodide stain by FACS-flow cytometry (reference value: 38.4%); format: functional
# HL-60 [20] = test: Cell cycle arrest in human HL60 cells assessed as accumulation at G0/G1 phase at 10 uM after 24 hrs using propidium iodide stain by FACS-flow cytometry (reference value: 39%); format: functional
# HL-60 [21] = test: Cell cycle arrest in human HL60 cells assessed as accumulation at G0/G1 phase at 1 uM after 24 hrs using propidium iodide stain by FACS-flow cytometry (reference value: 39%); format: functional
# K562 [22] = test: Cytotoxicity against human K562 cells after 72 hrs by sulforhodamine B and MTT assay; format: functional, cell-based; conditions: K562, 72 h; how it was run: as §3
# HL-60 [23] = test: Cell cycle arrest in human HL60 cells assessed as accumulation at S phase at 10 uM after 24 hrs using propidium iodide stain by FACS-flow cytometry (reference value: 38.4%); format: functional
# K562 [24] = test: Resistance index, ratio of IC50 for adriamycin-selected multi drug-resistant human K562 cells to IC50 for human K562 cells; format: functional; how it was run: as §2
# HCT-116 [25] = test: Cell cycle arrest in human HCT116 cells assessed as accumulation at G0/G1 phase at 1 to 10 uM after 24 hrs using propidium iodide stain by FACS-flow cytometry; format: functional, cell-based
SMILES,IC50 (KB [1]) [µM],IC50 (MCF7) [µM],IC50 (HCT-116 [2]) [µM],inhibition [3],Activity (HL-60 [7]) [%],Ratio IC50 (KB [10]),IC50 (KB [12]) [µM],IC50 (K562 [14]) [µM],Activity (HL-60 [16]) [%],Activity (HL-60 [17]),Activity (HCT-116 [18]),Activity (HL-60 [19]) [%],Activity (HL-60 [20]) [%],Activity (HL-60 [21]) [%],IC50 (K562 [22]) [µM],Activity (HL-60 [23]) [%],Ratio IC50 (K562 [24]),Activity (HCT-116 [25]),also measured
COc1cc2c(O[C@H]3O[C@@H](C)[C@@H](OC(C)=O)[C@@H](O)[C@@H]3O)c3c(c(-c4ccc5c(c4)OCO5)c2cc1OC)C(=O)OC3 [4'-O-ACETYLPATENTIFLORIN B],0.14,0.11,0.27,Active,,,,,,,,,,,,,,,
COc1cc2c(O[C@@H]3OC[C@@H](O)[C@H](O)[C@H]3O)c3c(c(-c4ccc5c(c4)OCO5)c2cc1OC)C(=O)OC3,0.41,1.55,0.82,inactive,18.9,2.9,1.19,58.8,19.2,Active,Active,35.5,47,45.6,4.4,33.8,13.4,Active,Activity (HL-60 [4]): Dose-dependent effect; Activity (HL-60 [5]): tde; Activity (HCT-116 [6]): Dose-dependent effect; Activity (HL-60 [8]): Dose-dependent effect; Activity (HCT-116 [9]): Dose-dependent effect; Activity (HL-60 [11]): tde; Activity (HCT-116 [13]): tde; Activity (HCT-116 [15]): tde
COc1cc2c(O[C@@H]3O[C@@H]4COC(C)(C)O[C@H]4[C@H](O)[C@H]3O)c3c(c(-c4ccc5c(c4)OCO5)c2cc1OC)C(=O)OC3,0.01,0.053,0.043,Active,,,,,,,,,,,,,,,
COc1cc2c(O[C@@H]3O[C@H](C)[C@H](O)[C@H](O)[C@H]3O)c3c(c(-c4ccc5c(c4)OCO5)c2cc1OC)C(=O)OC3,3.05,1.81,6.43,inactive,31.5,,,,24.9,Active,inactive,30,40.5,38.6,,34.6,,inactive,
COc1cc2c(O)c3c(c(-c4ccc5c(c4)OCO5)c2cc1OC)C(=O)OC3 [DIPHYLLIN],0.78,0.54,3.54,Active,,4,3.15,23.5,,,,,,,1.67,,14.1,,
COC[C@H]1O[C@@H](Oc2c3c(c(-c4ccc5c(c4)OCO5)c4cc(OC)c(OC)cc24)C(=O)OC3)[C@H](O)[C@@H](O)[C@@H]1O,4.5,> 10,> 10,inactive,,,,,,,,,,,,,,,
COc1cc2c(O[C@@H]3O[C@H](C)[C@@H](OC(C)=O)[C@H](OC(C)=O)[C@H]3OC(C)=O)c3c(c(-c4ccc5c(c4)OCO5)c2cc1OC)C(=O)OC3,0.44,0.38,0.27,Active,17.4,3,1.32,7.66,25.7,Active,Active,36.3,55,46.4,0.808,19.3,9.5,Active,Activity (HL-60 [4]): Dose-dependent effect; Activity (HL-60 [5]): tde; Activity (HCT-116 [6]): Dose-dependent effect; Activity (HL-60 [8]): Dose-dependent effect; Activity (HCT-116 [9]): Dose-dependent effect; Activity (HL-60 [11]): tde; Activity (HCT-116 [13]): tde; Activity (HCT-116 [15]): tde
CC[C@]1(O)C[C@H]2CN(CCc3c([nH]c4ccccc34)[C@@](C(=O)OC)(c3cc4c(cc3OC)N(C=O)[C@H]3[C@@](O)(C(=O)OC)[C@H](OC(C)=O)[C@]5(CC)C=CCN6CC[C@]43[C@@H]65)C2)C1 [VINCRISTINE],0.003,,,,,536.7,1.61,,,,,,,,,,,,
